# Bioassay records (PubChem BioAssay)
# Most compounds without a hit are left out; they make up all but 3.3% or so of the library.
# Myeloid diff MLP: induction of myeloid progenitor differentiation, primary screen, cell-based, flow cytometry, MLPCN library; AID 624256, 2012; 1% of 360,000 active; calls only at 10 µM; ER-HoxA9 myeloid progenitors, lysozyme-GFP differentiation;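 active = normalized GFP-positive differentiation at or above the plate's own cutoff, the solvent-only control mean plus 3 SD; inconclusive = no clear call, values can overlap the other calls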;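 note: cells exposed to compound for four days before flow analysis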
# NRP1-CendR mod: modulators of CendR peptide binding to NRP-1, primary screen, biochemical, fluorescence polarization, uHTS | Neuropilin-1 (Homo sapiens), O14786 | inhibition, % at 25 µM | FAM-RPARPAR peptide binding to NRP-1 | 0.85% of 360,000 active;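 active = inhibition or corrected inhibition above about 18%, plus a signal ratio from 0.5 to 1.5, limit read from the data, passing the limit was not always enough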
# Target sequence (O14786 whole entry, looked up): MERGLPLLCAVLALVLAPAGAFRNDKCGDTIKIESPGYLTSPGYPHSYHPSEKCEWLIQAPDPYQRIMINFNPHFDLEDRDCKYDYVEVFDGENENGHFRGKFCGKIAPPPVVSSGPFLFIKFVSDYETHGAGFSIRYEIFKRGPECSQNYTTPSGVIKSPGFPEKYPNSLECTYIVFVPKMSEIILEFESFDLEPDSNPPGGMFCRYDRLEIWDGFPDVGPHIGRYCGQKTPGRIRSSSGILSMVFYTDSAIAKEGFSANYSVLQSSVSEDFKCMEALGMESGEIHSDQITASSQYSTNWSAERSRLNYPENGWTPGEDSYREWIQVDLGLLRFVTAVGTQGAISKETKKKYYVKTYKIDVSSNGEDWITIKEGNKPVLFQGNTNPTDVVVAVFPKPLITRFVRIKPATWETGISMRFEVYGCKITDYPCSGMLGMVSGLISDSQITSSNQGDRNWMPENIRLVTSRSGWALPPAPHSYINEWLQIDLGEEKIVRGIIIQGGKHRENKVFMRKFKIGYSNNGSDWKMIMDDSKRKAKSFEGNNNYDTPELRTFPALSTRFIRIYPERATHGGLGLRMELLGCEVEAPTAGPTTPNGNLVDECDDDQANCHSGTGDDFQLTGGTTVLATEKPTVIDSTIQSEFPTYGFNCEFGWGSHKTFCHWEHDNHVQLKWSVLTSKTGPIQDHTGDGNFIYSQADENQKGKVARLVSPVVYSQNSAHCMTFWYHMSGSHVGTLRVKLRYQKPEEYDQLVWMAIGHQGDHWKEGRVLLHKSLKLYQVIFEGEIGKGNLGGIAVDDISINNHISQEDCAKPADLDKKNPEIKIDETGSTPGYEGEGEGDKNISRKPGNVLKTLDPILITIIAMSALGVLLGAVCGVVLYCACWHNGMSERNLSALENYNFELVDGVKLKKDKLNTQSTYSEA
# Arrestin-AP2 inh: inhibitors of beta-arrestin/AP2 binding, primary screen, biochemical, GPCR trafficking, flow cytometry | inhibition, % at 10 µM | AID 504490, 2011 | FITC-arrestin peptide / GST-AP2 beads; AP2 beta2 appendage carries R879A mutation | 0.31% of 340,000 active;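 active = inhibition above a set limit, near 3 SD of compounds lacking own fluorescence, cut at about 54% in these data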
#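 system = GST-tagged AP2 beta2-adaptin appendage (R879A) on 4 µm glutathione beads | reagent = FITC-labelled arrestin peptide probe, 50 nM final | schedule = compound with beads 12 min RT, then probe 1 h RT | signal = HyperCyt-sampled flow cytometry, FL1 channel, ex 488/em 535 nm | read-out = percent response from loss of bead-bound FITC fluorescence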
# Granule exo inh: LAMP-1 surface exposure blockers, TALL-104 cells – cell-based, flow cytometry, MLPCN library, primary screen; TALL-104 LAMP-1 surface exposure; cells stimulated with thapsigargin and PMA; inhibition, % at 10 µM; 0.66% of 360,000 active; AID 651702, 2012;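 active = inhibition above about 55%, limit read from the data; inconclusive = no clear call, values can overlap the other calls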
# ATG4B inhibitor: ATG4B protease inhibitors, primary screen, biochemical, fluorescence, uHTS; 0.51% of 340,000 active; Cysteine protease ATG4B (Homo sapiens), Q9Y4P1; ATG4B cleavage of LC3-PLA2, NBD-HPC fluorescence, 1 h; inhibition, % at 8.33 µM; in the data active = inhibition above about 40%
# ABCB6 inh 2: ABCB6 transporter inhibitors, primary screen, K562-ABCB6 cells, flow cytometry, MLPCN library. ATP-binding cassette sub-family B member 6 (Homo sapiens), Q9NP58. K562-ABCB6 porphyrin accumulation, 1 h; stronger effect = lower value. fluorescence ratio to DMSO, % at 10 µM. 0.19% of 360,000 active. AID 602162, 2011;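 active = fluorescence ratio to DMSO below 75%, the collection mean minus 3 SD; inconclusive = too few cells collected in the well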;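 note: signal is porphyrin accumulated inside mitochondria; lower ratio means ABCB6 inhibition with less porphyrin fluorescence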
# ATG4B confirm: ATG4B protease inhibitors, retest, confirmation, biochemical, fluorescence, single concentration | shares compounds with ATG4B inhibitor | ATG4B protease fluorescent substrate cleavage assay | inhibition, % at 8.33 µM | 92% of 320 active | AID 504757, 2011; in the data active = inhibition above about 39%
# PLA2 counter: PLA2 enzyme inhibition, counter-screen for ATG4B inhibitor project, biochemical, single concentration, uHTS hits | shares compounds with ATG4B inhibitor | purified PLA2, NBD-C6-HPC fluorescence, 45 min | inhibition, % at 8.33 µM | 66% of 1,600 active; in the data active = inhibition above about 50%
# Numbers stand for hits; . = inactive; ? = inconclusive; / = no result shown.
SMILES,Myeloid diff MLP,NRP1-CendR mod,Arrestin-AP2 inh,Granule exo inh,ATG4B inhibitor,ABCB6 inh 2,PLA2 counter,others
O=C(CCc1cccc(Cl)c1)N1CCCC(Nc2ccccc2)C1 (centres undefined),.,.,.,.,48,.,.,
COc1ccc(CCNC(=O)COC(=O)c2cccs2)cc1,.,.,.,.,.,.,/,
CC1CCN(CC(=O)Nc2ccccc2-c2ccccc2)CC1,.,36,.,.,45,.,69,
CC(=O)Nc1ccc(S(=O)(=O)Nc2ccccc2C(=O)N2CCCCCC2)cc1,.,.,.,.,.,.,/,
C=CCOC(=O)c1cc(-c2ccc(/C=C3\C(=O)NC(=O)C(C#N)=C3C)o2)ccc1Cl,.,.,.,.,70,.,.,
COc1ccc(C(=O)NC(C)c2ccc(-n3ccnc3)cc2)cc1S(=O)(=O)N1CCOCC1 (centres undefined),.,.,.,.,.,.,/,
CCCn1nc(NC(=O)c2cccs2)c2cc3cccc(C)c3nc21,.,.,.,.,.,.,/,
O=C(O)COc1ccc(-c2nccc(-c3ccccn3)n2)cc1,/,.,.,.,.,.,/,
O=C(c1cc(COc2c(F)cccc2F)on1)N1CCC(c2ccccc2F)C1 (centres undefined),/,.,.,.,.,.,/,
O=C(Nc1ccc(Cl)cc1)NC1CCCCC1Cc1ccco1 (centres undefined),.,.,.,.,70,.,80,
COCC1CCCCN1C(=O)c1cccc(OC2CCN(C(=O)C3CC3)CC2)c1 (centres undefined),.,.,.,.,.,.,/,
CC1CCCCC1NCC(=O)Nc1ccccc1-c1ccccc1 (centres undefined),.,.,.,.,48,.,53,
CSc1n[nH]c2nc3c(c(=O)n12)C1(CCCCC1)Cc1ccccc1-3,.,.,.,.,42,.,.,ATG4B confirm=46
N#Cc1c(NC(=O)C2CC(c3c(F)cccc3Cl)=NO2)sc2c1CCC2 (centres undefined),.,.,.,.,59.3,.,52.9,
O=C(Nc1ccccc1-c1ccccc1)c1ccc(Cl)c([N+](=O)[O-])c1,.,.,.,.,41,.,.,
CCc1nc(SCC(=O)c2ccccc2)c2c(=O)n(C)c(=O)n(C)c2n1,.,.,.,.,.,.,/,
S=C(Nc1ccccc1Oc1ccccc1)Nc1cccc(Cl)c1Cl,.,28,.,.,88,.,95,
COc1ccc(N(CC(=O)NCCSc2ccccc2)S(=O)(=O)c2ccccc2)c(OC)c1,.,.,.,.,.,.,/,
COc1ccc(C)cc1S(=O)(=O)N(CC(=O)Nc1cccc([N+](=O)[O-])c1)c1ccccc1,.,.,.,.,83.7,.,90.2,
Cc1ccc(S(=O)(=O)CCC(=O)OCC(=O)NC(C)c2ccccc2)cc1 (centres undefined),.,.,.,.,.,.,/,
CC(C)(C)C(=O)Nc1nnc(CSCc2ccccc2F)s1,.,.,.,.,40,.,.,ATG4B confirm=59
COc1cc(-c2c(-c3cc(OC)c(OC)c(OC)c3)noc2C)ccc1F,/,/,/,/,.,/,/,
O=C(CSc1nnc2scc(-c3ccccc3)n12)Nc1ccc2c(c1)OCCO2,.,.,.,.,.,.,/,
Cc1ccc(N2CC(O)=C(c3nc4ccccc4c(=O)[nH]3)C2=N)cc1C,.,.,.,.,46,.,.,
CCCCCCCCn1ccc(=N)cc1,?,.,.,.,.,.,/,
SMILES,Myeloid diff MLP,NRP1-CendR mod,Arrestin-AP2 inh,Granule exo inh,ATG4B inhibitor,ABCB6 inh 2,PLA2 counter,others
CCN(c1ccccc1)S(=O)(=O)c1ccc(Cl)c(NC(=O)CNCc2ccccc2OC)c1,.,.,.,.,.,.,/,
COc1cccc(CNC(=O)C2CCN(S(=O)(=O)c3ccc(-n4cnnn4)cc3)CC2)c1,.,.,.,.,.,.,/,
O=C(CSc1nc2ccc(Cl)cc2[nH]1)NCCc1ccc(Cl)cc1,.,.,.,.,46,.,50,
CCc1c(C)sc(NC(=O)C2CC(c3c(F)cccc3Cl)=NO2)c1C#N (centres undefined),.,.,.,.,.,.,/,
CC(C)c1ccc(NC2CCCN(C(=O)CCN3Cc4ccccc4C3=O)C2)cc1 (centres undefined),.,.,.,.,44,.,.,ATG4B confirm=73
CCCN=C1N(C)C[C@@H]2[C@@H]3C(=O)N(C)C(=O)[C@@H]3[C@](Cc3ccccc3)(C(=O)OC)N12,.,.,.,.,.,.,/,
OC(c1cccnc1)c1nc(-c2cccc(F)c2)cs1 (centres undefined),.,.,/,.,/,.,/,
Cc1ccc(NC(=O)c2nc[nH]c2C(=O)N2CCC(C)CC2)cc1,.,.,.,.,.,.,/,
CCCCNC(=O)c1sc(=S)n2c1[nH]c(=O)c1ccccc12,.,.,.,.,45,.,.,
CC1C(=O)OC2C1CCC1(C)C3(C)C(=O)C=CC213 (centres undefined),.,.,/,.,/,.,/,
CC(C)(C)C(=O)Nc1ccc(-c2cnco2)cc1,.,.,.,.,.,.,/,
CN(C)C(CNC(=O)c1ccccc1OCc1ccc(Cl)cc1)c1ccco1 (centres undefined),.,.,.,.,.,.,/,
COc1ccc(N(CC(=O)Nc2ccc(Cc3ccncc3)cc2)S(=O)(=O)c2ccccc2)cc1,.,.,.,.,.,.,/,
Cc1ccc(C(=O)NNC(=S)Nc2cccc(Cl)c2Cl)cc1[N+](=O)[O-],.,.,.,.,47.9,.,.,ATG4B confirm=78.0
O=C(NC[C@@H]1CC[C@@H](Cc2ccc(-c3ccccc3)cc2)O1)Nc1ccc(Br)cc1,.,.,.,.,42,.,86,
COc1cc(-c2nnc(SCc3c(F)cccc3Cl)o2)cc(OC)c1OC,.,.,.,.,42,.,57,
COc1ccc(NC(=O)c2ccco2)cc1NC(=O)c1c(OC)cccc1OC,.,.,.,.,46,.,52,
O=C(Nc1ccccc1Cl)C1C(c2ccccc2)C1(Cl)Cl (centres undefined),.,.,.,.,51.6,.,56.3,
CC(C)(C)c1ccc(C(=O)C2CCCN(C(=O)c3ccccn3)C2)cc1 (centres undefined),.,.,.,.,43,.,.,ATG4B confirm=81
